VIM-2 inhibitor – VIM-2 metallo-beta-lactamase inhibitors, primary screen, biochemical, epi-absorbance readout, Pseudomonas aeruginosa enzyme. 290,000 compounds, 0.89% hits. AID 1527, 2009. purified VIM-2, nitrocefin hydrolysis, epi-absorbance fluorescence. inhibition, % at 5.6 µM;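 active means inhibition above the mean of all tested compounds plus 3 SD, cutoff set per screening run, cut at about 7.5% in these data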;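 further: red hydrolysis product quenches plate fluorescence so inhibitors raise well fluorescence; 0% = enzyme with DMSO and 100% = DMSO without enzyme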
IMP-1 inh – IMP-1 metallo-beta-lactamase inhibitors, primary screen, biochemical, epi-absorbance readout, Pseudomonas aeruginosa enzyme; purified IMP-1, nitrocefin hydrolysis, epi-absorbance fluorescence; AID 1556, 2009; 290,000 compounds, 0.45% hits; inhibition, % at 5.6 µM; metallo-beta-lactamase IMP-1 (Pseudomonas aeruginosa);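 active means inhibition above the mean plus 3 SD of all compounds in the same screening run, cut at about 4.5% in these data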;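 further: 0% = IMP-1 with DMSO and 100% = DMSO wells lacking enzyme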
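assay system = purified recombinant IMP-1 metallo-beta-lactamase enzyme | schedule = 15 min preincubation plus 25 min reaction at 25 °C | signal = Epi-absorbance fluorescence, 480 nm excitation, 530 nm emission | read-out basis = percent inhibition from optical density relative to buffer-blank wells | controls = IMP-1 with DMSO as 0%, enzyme-free DMSO as 100%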
Mdm2 MdmX PPI – inhibitors of human Mdm2-MdmX association, primary screen, cell-based, luminescence, split luciferase, SaOS-2, uHTS | SaOS-2 split-luciferase Mdm2/MdmX complementation | inhibition, % at 8 µM | Protein Mdm4 (Homo sapiens) + E3 ubiquitin-protein ligase Mdm2 (Homo sapiens), … | 330,000 compounds, 3% hits;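 active means inhibition of at least 50% at 8 µM in the primary screen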
Target sequence (O15151 whole entry, looked up): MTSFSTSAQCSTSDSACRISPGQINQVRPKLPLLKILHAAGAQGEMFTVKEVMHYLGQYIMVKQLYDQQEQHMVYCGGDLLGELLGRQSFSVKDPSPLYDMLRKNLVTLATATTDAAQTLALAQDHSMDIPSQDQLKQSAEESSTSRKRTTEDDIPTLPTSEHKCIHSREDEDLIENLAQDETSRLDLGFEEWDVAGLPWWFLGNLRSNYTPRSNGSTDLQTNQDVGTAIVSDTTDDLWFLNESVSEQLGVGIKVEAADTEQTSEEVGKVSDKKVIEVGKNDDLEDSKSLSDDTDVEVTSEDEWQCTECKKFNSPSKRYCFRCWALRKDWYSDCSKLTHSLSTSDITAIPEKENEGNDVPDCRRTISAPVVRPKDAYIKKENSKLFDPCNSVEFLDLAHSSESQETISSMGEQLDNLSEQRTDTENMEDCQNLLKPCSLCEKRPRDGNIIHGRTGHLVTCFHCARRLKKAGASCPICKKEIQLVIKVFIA
Target sequence (Q00987 whole entry, looked up): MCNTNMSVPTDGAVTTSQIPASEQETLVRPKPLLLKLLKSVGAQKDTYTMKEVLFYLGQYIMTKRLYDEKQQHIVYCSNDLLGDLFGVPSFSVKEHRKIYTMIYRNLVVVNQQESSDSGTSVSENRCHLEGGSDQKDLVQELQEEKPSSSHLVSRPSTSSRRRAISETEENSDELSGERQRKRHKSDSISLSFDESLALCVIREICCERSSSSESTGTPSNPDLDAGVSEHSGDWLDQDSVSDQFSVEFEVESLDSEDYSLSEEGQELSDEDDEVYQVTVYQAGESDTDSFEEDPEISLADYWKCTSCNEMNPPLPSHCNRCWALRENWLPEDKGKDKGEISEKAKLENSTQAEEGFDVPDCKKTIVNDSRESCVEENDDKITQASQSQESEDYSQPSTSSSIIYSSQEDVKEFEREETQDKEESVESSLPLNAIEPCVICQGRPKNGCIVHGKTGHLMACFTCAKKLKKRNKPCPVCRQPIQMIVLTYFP
Jurkat NFkB inh – inhibitors of induced NF-kB luciferase reporter, primary screen, TCR NF-kB activation inhibitor project, cell-based, luminescence, uHTS. AID 435003, 2010. inhibition, % at 4 µM. 330,000 compounds, 0.53% hits. Jurkat, PMA/ionomycin-induced NF-kB luciferase reporter; in the data active means inhibition above about 50%
aSyn UTR inh – MLPCN primary screen, SNCA 5' untranslated region; alpha-synuclein 5'UTR reporter, inhibitor activity; inhibition, % (tested at 7.5 µM); 300,000 compounds, 0.82% hits; AID 1813, 2009; in the data active means inhibition above about 60%;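 further: H4 neuroglioblastoma cells stably carrying SNCA 5'UTR luciferase fusion; 0% = DMSO wells and 100% = positive control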
697 NFkB inh – inhibitors of PMA/ionomycin-induced NF-kB reporter, 697 cells, primary screen, B-cell NF-kB inhibitor project, cell-based, luminescence, uHTS; 697 B-cell NF-kB luciferase reporter, 16 h; inhibition, % at 4 µM; 330,000 compounds, 0.33% hits; in the data active means inhibition above about 35%
Mdm2 MdmX conf – Mdm2-MdmX complex disruptors, retested hits, confirmation, luminescence, single concentration | shares compounds with Mdm2 MdmX PPI | inhibition, % at 8 µM | Mdm2-MdmX binding, luminescent assay | 10,000 compounds, 55% hits; in the data active means inhibition above about 40%
Full FLuc ctr – full-length luciferase signal inhibition, confirmation, counter-screen for Mdm2/MdmX interaction inhibitor project, cell-based, single concentration, SaOS-2. shares compounds with Mdm2 MdmX PPI. SaOS-2 full-length luciferase counterscreen, luminescence. inhibition, % at 8 µM. 6,200 compounds, 77% hits;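 active means mean inhibition at 8 µM reaching about 37%, which flags the compound as non-specific, limit read from the data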;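 further: p53-null SaOS-2 cells with luciferase driven by a doxycycline-inducible promoter; compound on cells about two nights before reading with doxycycline added after day one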
* marks the source's active call; other numbers are inactive results; ? = inconclusive; . = not tested or not shown. In the library only some 4.7% were active in any assay of this set; here they are far more common.

SMILES	VIM-2 inhibitor	IMP-1 inh	Mdm2 MdmX PPI	Jurkat NFkB inh	aSyn UTR inh	697 NFkB inh	Mdm2 MdmX conf	others
Cc1cc(C)cc(NC(=O)CSc2ccc(-c3ccccn3)nn2)c1	-2.9	-2.7	68.2*	2.6	41.0	16.7	67.5*	Full FLuc ctr=31.7
Cc1ccc(S(=O)(=O)NCc2ccccc2)cc1C(=O)NC1CCC(C)CC1 (configuration not stated)	-2.2	-2.0	-0.3	-60.2	-64.0	-96.8	.
COc1ccc(C2c3ccc4ccccc4c3Oc3ncn(Cc4ccco4)c(=N)c32)cc1OC (configuration not stated)	-2.0	-1.1	85.1*	6.4	1.5	7.9	54.3*	Full FLuc ctr=67.0*
Fc1cccc(NC(=S)NCCN2CCOCC2)c1	-0.9	-1.9	-7.5	0.5	4.0	15.9	.
N/C(=N\OC(=O)N1CCOCC1)c1ccc(Br)cc1	-0.7	-4.9	100.4*	-7.8	-61.4	-8.1	59.0*	Full FLuc ctr=133.9*
O=C(C1CCN(S(=O)(=O)c2ccccc2F)CC1)N1CCCC1	.	.	8.9	-18.3	.	-0.2	.
Cc1cc2cc(CCNC(=O)C3c4ccccc4Oc4ccccc43)c(=O)[nH]c2cc1C	-0.8	-1.6	62.7*	-10.5	-14.2	1.9	14.4
NCCCn1c(C(=O)c2ccc(Cl)cc2)c2ccc([N+](=O)[O-])cc2[n+]1[O-]	.	.	-1.0	25.5	?	-132.1	.
CCc1ccc(/C=C/C(=O)c2c(C)cc(C)[nH]c2=O)cc1	-1.4	-2.5	71.6*	8.2	-34.7	-1.3	48.1*	Full FLuc ctr=30.6
CC(C)Cn1cnc2c(c(-c3ccccc3)c(-c3ccccc3)n2Cc2ccco2)c1=N	-3.6	-1.5	91.2*	30.2	-32.3	-29.3	-1.9
C=C1C(C(=O)Nc2ccc(OCC)cc2)C1C(=O)Nc1ccc(OCC)cc1 (configuration not stated)	-1.3	-2.2	36.9	-2.7	7.8	-1.8	.
CCN(CC(=O)Nc1ccc(NC(C)=O)cc1)C(=O)c1ccc(=O)n(C)n1	.	.	-18.6	2.7	.	15.2	.
CCCc1cc(=O)n2nc(N3CCC(C(=O)N4CCN(c5cccc(OC)c5)CC4)CC3)sc2n1	-2.6	-3.1	0.5	22.6	3.0	-21.0	.
COc1ccc(Nc2nc(CN3CCOCC3)nc3sc4c(c23)CCC(C)C4)cc1OC (configuration not stated)	-2.6	-1.7	17.2	-19.0	16.7	30.2	.
CCN(c1ccccc1)S(=O)(=O)c1ccc(C(=O)N(CCCN(C)C)c2nc3cc4c(cc3s2)OCO4)cc1	-1.9	-2.1	65.0*	-1.2	0.7	-13.5	48.7*	Full FLuc ctr=47.6*
CC(=O)c1ccc(S(=O)(=O)N2CCN(CC(=O)Nc3ccccc3C(=O)NC3CC3)CC2)cc1	.	.	-23.9	-4.9	.	-8.8	.
COc1ccc(-c2cc3c(=O)n(CC(=O)Nc4ccc(Cl)cc4)nc(C)n3n2)cc1	-1.0	-3.3	67.5*	14.3	6.3	-3.7	42.8*	Full FLuc ctr=67.0*
COc1ccc(C)cc1NC(=O)CNC(C)C(=O)Nc1cc(Cl)ccc1Cl (configuration not stated)	0.7	-1.4	0.3	8.2	-14.1	4.0	.
CCOc1cccc2cc(C(=O)Nc3nccs3)c(=O)oc12	-4.3	-3.0	15.4	-11.4	-11.4	-16.4	.
Cn1nc(C(=O)NNC(=O)c2ccccc2Br)c2ccccc2c1=O	.	.	9.1	0.4	.	13.2	.
COc1ccc(-c2nn(-c3ccccc3)cc2/C=N/NC(=S)NC(C)C)cc1OC	-2.4	0.8	31.9	8.1	38.2	-7.1	.
COc1cccc2sc(N(CCCN(C)C)C(=O)c3ccc(S(=O)(=O)N4CCc5ccccc5C4)cc3)nc12	-2.8	-1.8	62.0*	1.9	94.2*	10.4	23.2
CN1C(=O)/C(=C/c2cccc(Cl)c2)Sc2ccc(C(=O)N3CCCC3)cc21	-1.2	-4.2	73.2*	21.9	1.2	-16.1	12.6
COC(=O)[C@@]1(Cc2ccccc2)[C@H]2C(=O)N(Cc3ccccc3)C(=O)[C@H]2[C@H]2CN=C(SCc3ccccc3)N21	.	.	88.8*	.	.	8.2	85.5*	Full FLuc ctr=34.6
O=C(/C=C/c1ccco1)NC(=S)Nc1ccc(O)c(-c2nc3ccccc3s2)c1	-1.9	1.7	76.9*	5.8	40.6	-8.6	31.9	Full FLuc ctr=71.7*
SMILES	VIM-2 inhibitor	IMP-1 inh	Mdm2 MdmX PPI	Jurkat NFkB inh	aSyn UTR inh	697 NFkB inh	Mdm2 MdmX conf	others
Cc1ccnc(NC(=S)N2CCN(c3cccc(C(F)(F)F)c3)CC2)c1	-3.4	-2.2	75.3*	29.4	16.1	-16.2	77.3*	Full FLuc ctr=45.7*
O=C(NCCCN1CCOCC1)c1cc(-c2ccc(O)cc2)on1	-3.9	-4.2	-27.9	-11.8	-2.5	3.1	.
O=C(Nc1ccc([N+](=O)[O-])cc1)Nc1ccc(Cl)cc1F	-2.9	-2.1	87.3*	-8.0	-42.9	-28.8	91.3*	Full FLuc ctr=72.7*
N#Cc1ccc(-c2nc3cc(Cl)ccc3c(=O)n2O)cc1	-0.2	-2.2	28.7	4.6	-1.2	2.9	.
CC(=O)Nc1cccc(NC(=O)CSc2nc(C3CC3)nc3ccccc23)c1	0.8	-1.7	72.5*	14.8	-38.5	-14.5	57.9*	Full FLuc ctr=44.4*
O=C(Nc1ccc(Cl)c(C(F)(F)F)c1)[C@@H]1CC=C[C@@H]2CCN(Cc3ccc(Cl)c(Cl)c3)C(=O)[C@@H]21	.	.	62.6*	-1.8	11.7	9.5	1.4
CC(C)OCCCn1c(=N)c(S(=O)(=O)c2ccccc2)cc2c(=O)n3ccccc3nc21	-0.8	-2.6	36.8	-13.9	-1.3	-10.6	.
CCOc1ccc(-n2c(C)cc(C(=O)CCl)c2C)cc1	-0.2	-0.6	94.0*	-3.8	110.8*	7.1	55.0*	Full FLuc ctr=87.5*
COc1ccc(N/C(N)=N/c2nc(CSc3nnc(C)s3)cc(=O)[nH]2)cc1	-1.8	-0.8	52.1*	32.2	3.9	-27.5	65.0*	Full FLuc ctr=65.4*
